The record followed here is ChEMBL document CHEMBL1132284, “Potent, orally active GPIIb/IIIa antagonists containing a nipecotic acid subunit. Structure-activity studies leading to the discovery of RWJ-53308” (J Med Chem, 1999).

A value given as a limit tells only on which side of the number the result lay.

The test system of assay [1] is Canis familiaris. Put plainly: Inhibitory activity tested in ex vivo (canine) against ADP-induced platelet aggregation at the dose of 10 mg/kg. Type of assay: functional, Canis lupus familiaris.
The species entered for another assay is Homo sapiens. Put plainly: In vitro inhibitory potency against human gel filtered platelet (GFP) aggregation. Type of assay: functional. In a few lines:
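Human gel-filtered platelets, aggregation induced by thrombin; IC50; n = 2.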

Assay [2] concerns the target Integrin alpha-IIb/beta-3 (Homo sapiens, UniProt P05106+P08514). Nature of the assay: In vitro inhibition of biotinylated fibrinogen binding to immobilized fibrinogen receptor. Type of assay: protein-complex assay. In outline: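 Binding of biotinylated fibrinogen to immobilized purified GPIIb/IIIa, solid phase; IC50; n = 2.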
Assay [3] concerns Canis familiaris. Nature of the assay: Ex vivo duration of inhibition of ADP-induced canine platelet aggregation by 3 mg/kg. Type of assay: functional, Canis lupus familiaris. In outline:
(§1)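 Fasted mongrel dogs (8–22 kg, n = 3) given compound orally by stomach tube in 10 mL water. Citrated cephalic-vein blood drawn pre-dose and at 30, 60, 90, 120, 180, 240, 360 min. PRP adjusted to 300 000/μL with PPP, warmed 2 min at 37 °C, and aggregated with 20 μM ADP, read as light transmission. Inhibition is drug versus vehicle; duration is time at ≥50% inhibition.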

Assay [4] relates to Canis familiaris. Put plainly: Inhibitory activity tested in ex vivo (canine) against ADP-induced platelet aggregation at the dose of 1 mg/kg. Type of assay: functional, Canis lupus familiaris. In a few lines: as §1

Sequence of Integrin alpha-IIb/beta-3 (P05106 27-788 limits assumed): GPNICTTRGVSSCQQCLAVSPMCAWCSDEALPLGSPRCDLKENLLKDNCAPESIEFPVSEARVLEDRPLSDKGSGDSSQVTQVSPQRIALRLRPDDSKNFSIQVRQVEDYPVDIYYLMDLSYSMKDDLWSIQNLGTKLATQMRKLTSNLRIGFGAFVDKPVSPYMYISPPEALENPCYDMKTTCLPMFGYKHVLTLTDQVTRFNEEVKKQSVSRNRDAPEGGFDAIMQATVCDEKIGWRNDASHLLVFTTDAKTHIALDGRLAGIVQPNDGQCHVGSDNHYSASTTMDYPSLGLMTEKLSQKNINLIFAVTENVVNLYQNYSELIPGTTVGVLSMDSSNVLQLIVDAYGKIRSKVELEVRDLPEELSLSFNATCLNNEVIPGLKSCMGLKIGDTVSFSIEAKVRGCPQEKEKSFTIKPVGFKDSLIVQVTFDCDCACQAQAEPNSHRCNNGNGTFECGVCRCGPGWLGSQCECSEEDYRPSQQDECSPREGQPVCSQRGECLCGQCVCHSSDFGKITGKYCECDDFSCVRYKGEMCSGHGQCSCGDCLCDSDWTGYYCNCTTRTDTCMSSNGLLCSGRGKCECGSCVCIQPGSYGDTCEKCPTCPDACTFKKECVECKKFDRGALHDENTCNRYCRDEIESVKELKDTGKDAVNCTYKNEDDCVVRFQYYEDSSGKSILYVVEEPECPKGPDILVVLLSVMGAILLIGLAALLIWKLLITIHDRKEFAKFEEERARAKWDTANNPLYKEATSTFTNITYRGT
Sequence of Integrin alpha-IIb/beta-3 (P08514 32-887 limits assumed): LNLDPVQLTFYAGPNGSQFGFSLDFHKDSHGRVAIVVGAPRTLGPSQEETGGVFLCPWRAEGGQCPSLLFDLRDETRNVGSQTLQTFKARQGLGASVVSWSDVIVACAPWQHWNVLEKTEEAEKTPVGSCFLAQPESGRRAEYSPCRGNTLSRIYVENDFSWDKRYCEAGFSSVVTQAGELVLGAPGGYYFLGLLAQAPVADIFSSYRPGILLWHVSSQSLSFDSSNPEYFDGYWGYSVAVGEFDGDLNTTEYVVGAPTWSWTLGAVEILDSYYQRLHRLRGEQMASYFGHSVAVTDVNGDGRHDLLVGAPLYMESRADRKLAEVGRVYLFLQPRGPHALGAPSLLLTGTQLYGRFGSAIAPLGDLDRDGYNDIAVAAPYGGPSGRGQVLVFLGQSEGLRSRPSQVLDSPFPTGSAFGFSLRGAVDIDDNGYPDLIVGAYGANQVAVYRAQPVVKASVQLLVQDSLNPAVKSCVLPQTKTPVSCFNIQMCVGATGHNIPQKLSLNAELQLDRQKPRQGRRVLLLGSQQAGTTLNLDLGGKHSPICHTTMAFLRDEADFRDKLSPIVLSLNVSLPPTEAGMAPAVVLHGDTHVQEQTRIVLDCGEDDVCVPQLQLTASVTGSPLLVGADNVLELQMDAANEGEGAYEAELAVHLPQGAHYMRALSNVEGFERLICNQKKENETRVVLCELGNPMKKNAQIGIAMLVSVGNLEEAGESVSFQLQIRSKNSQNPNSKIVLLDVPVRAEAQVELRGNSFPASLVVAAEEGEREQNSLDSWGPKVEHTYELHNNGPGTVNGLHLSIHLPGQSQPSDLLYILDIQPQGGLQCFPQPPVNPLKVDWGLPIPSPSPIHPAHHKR
Sequence of Integrin alpha-IIb/beta-3 (P08514 891-1039 limits assumed): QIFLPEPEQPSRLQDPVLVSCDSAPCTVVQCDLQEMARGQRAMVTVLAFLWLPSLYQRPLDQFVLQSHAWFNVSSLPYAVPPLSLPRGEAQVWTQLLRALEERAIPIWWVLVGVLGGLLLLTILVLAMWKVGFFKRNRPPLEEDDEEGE

The IC50 is the concentration at which inhibition is half-maximal. The low end stands for inhibition by little substance, the high end for a need for much substance. Take `CN1CCC(CCC(=O)N2CCC[C@@H](C(=O)N[C@H](CC(=O)O)c3ccc4c(c3)OCO4)C2)CC1`: in the assay on Canis familiaris [1], the Duration is reported as 120 min. In addition, the IC50 in the assay listed under Homo sapiens (Homo sapiens) is 840 nM; in assay [2], 0.24 nM.
As to `O=C(O)C[C@@H](NC(=O)[C@@H]1CCCN(C(=O)CCC2CCNCC2)C1)c1ccc(Cl)s1`, the IC50 in the assay listed under Homo sapiens (Homo sapiens) was 40 nM; in assay [2], 0.1 nM.
`O=C(O)CC(NC(=O)C1CCCN(C(=O)CCC2CCNCC2)C1)c1cncc(-c2cccc([N+](=O)[O-])c2)c1` (centres undefined) had an IC50 in assay [2] of 14 nM. That is a double-digit nanomolar value.
With `O=C(O)C[C@H](NC(=O)[C@@H]1CCN(C(=O)/C=C/C2CCNCC2)C1)c1cccnc1`, the Duration in the assay on Canis familiaris [3] stood at 360 min. For the same molecule, the IC50 worked out at 140 nM in the assay filed under Homo sapiens (Homo sapiens) and 0.58 nM in assay [2].
`O=C(O)CC(NC(=O)C1CCCN(C(=O)CCC2CCNCC2)C1)c1cncc(-c2ccccc2)c1` (centres undefined) showed an IC50 in assay [2] of 1.8 nM.
Still for that read-out and setting: the same measure for `CC(C)(C)C#C[C@@H](CC(=O)O)NC(=O)[C@@H]1CCCN(C(=O)CCC2CCNCC2)C1`: 42 nM.
Same read-out and setting: then `COc1ccccc1-c1cncc(C(CC(=O)O)NC(=O)C2CCCN(C(=O)CCC3CCNCC3)C2)c1` (centres undefined), with 12 nM.
Turning to `C[C@H](CC(=O)O)NC(=O)[C@@H]1CCCN(C(=O)CCC2CCNCC2)C1`, the IC50 is 8000 nM in the assay filed under Homo sapiens (Homo sapiens) and 13.5 nM in assay [2].
`O=C(O)C[C@H](NC(=O)[C@@H]1CCCN(C(=O)CCC2CCNCC2)C1)c1cnc(Cl)c(Cl)c1`: the Duration in the assay on Canis familiaris [3] amounted to 150 min. Also, the IC50 in the assay listed under Homo sapiens (Homo sapiens) came out at 220 nM; in assay [2], 0.34 nM.
For the molecule `O=C(O)CC(NC(=O)C1CCCN(C(=O)CCC2CCNCC2)C1)c1cccnc1` (centres undefined), in assay [2], the IC50 came to 3 nM.
The same measure, in the same setting: then `Cc1ccc(-c2cncc(C(CC(=O)O)NC(=O)C3CCCN(C(=O)CCC4CCNCC4)C3)c2)cc1` (centres undefined), with 24 nM.
In the assay with Canis familiaris [3], `COC(=O)C[C@H](NC(=O)[C@@H]1CCCN(C(=O)CCC2CCNCC2)C1)c1cccnc1` registered a Duration of 60 min. The values for the IC50 (in the assay listed under Homo sapiens (Homo sapiens); in assay [2]) were 41000 nM and 7.2 nM, respectively.
For the molecule `O=C(O)CC(NC(=O)C1CCCN(C(=O)CCC2CCNCC2)C1)c1cncc(-c2cc3ccccc3o2)c1` (centres undefined), in assay [2], the IC50 was 36 nM.
With `O=C(O)C[C@@H](NC(=O)[C@@H]1CCCN(C(=O)CCC2CCNCC2)C1)c1cccnc1`, the Duration with Canis familiaris [3] was 360 min. Also, the IC50 was determined as 60 nM in the assay filed under Homo sapiens (Homo sapiens) and 0.36 nM in assay [2].
For `O=C(O)C[C@@H](Cc1ccccc1)NC(=O)[C@@H]1CCCN(C(=O)CCC2CCNCC2)C1`, the IC50 was 970 nM in the assay listed under Homo sapiens (Homo sapiens) and 0.37 nM in assay [2].
As to `O=C(O)CC(NC(=O)C1CCCN(C(=O)CCC2CCNCC2)C1)c1cncc(-c2cccs2)c1` (centres undefined), the IC50 in assay [2] was 1.5 nM.
Take `O=C(O)C[C@H](NC(=O)[C@H]1CN(C(=O)CCC2CCNCC2)CCN1)c1cccnc1`: the figures for the IC50 (in the assay filed under Homo sapiens (Homo sapiens); in assay [2]) were 600 nM and 1.7 nM, respectively.
`O=C(O)C[C@H](NC(=O)[C@@H]1CCCN(C(=O)/C=C/C2CCNCC2)C1)c1cccnc1` returned a Duration in the assay on Canis familiaris [3] of 210 min. The IC50 in the assay filed under Homo sapiens (Homo sapiens) amounted to 160 nM; in assay [2], 0.81 nM.
Taken in the same sequence, the figures for `CCOC(=O)C[C@@H](NC(=O)[C@@H]1CCCN(C(=O)CCC2CCNCC2)C1)c1ccc2c(c1)OCO2` were less than 30 min, 36000 nM and 48 nM.
The like results for `O=C(O)C[C@@H](NC(=O)[C@@H]1CCCN(C(=O)CCC2CCNCC2)C1)c1ncc(C(F)(F)F)cc1Cl` were, in that order, 30 min, 11800 nM and 66.8 nM.
`O=C(O)C[C@H](C#Cc1ccccc1)NC(=O)[C@@H]1CCCN(C(=O)CCC2CCNCC2)C1` registered a Duration in the assay with Canis familiaris [4] of less than 30 min. Moreover, the values for the IC50 (in the assay filed under Homo sapiens (Homo sapiens); in assay [2]) were 80 nM and 0.22 nM, respectively.
`O=C(O)CC(NC(=O)C1CCCN(C(=O)CCC2CCNCC2)C1)c1cncc(-c2cccc3ccccc23)c1` (centres undefined) gave an IC50 in assay [2] of 26 nM.
In the case of `O=C(O)C[C@@H](C#Cc1ccccc1)NC(=O)[C@@H]1CCCN(C(=O)CCC2CCNCC2)C1`, the half-inhibitory concentration (IC50) in the assay filed under Homo sapiens (Homo sapiens) stood at 3500 nM; in assay [2] it was 0.29 nM.
Take `O=C(C[C@H](NC(=O)[C@@H]1CCCN(C(=O)CCC2CCNCC2)C1)c1cccnc1)OCCC1CCCCC1`: the Duration in the assay on Canis familiaris [3] is on record as 120 min. Besides, the results for the IC50 (in the assay listed under Homo sapiens (Homo sapiens); in assay [2]) were 2200 nM and 3.8 nM, respectively.
For the molecule `N=CN1CCC(CCC(=O)N2CCC[C@@H](C(=O)N[C@@H](CC(=O)O)c3cccnc3)C2)CC1`, the Duration in the assay with Canis familiaris [3] was found to be 90 min. Also, the IC50 in the assay listed under Homo sapiens (Homo sapiens) was 350 nM; in assay [2], 0.75 nM.
In the case of `O=C(N[C@H](Cc1ccccc1)[C@@H](O)C(=O)O)[C@@H]1CCCN(C(=O)CCC2CCNCC2)C1`, the IC50 in the assay filed under Homo sapiens (Homo sapiens) amounted to 210 nM; in assay [2] it was 17.9 nM.
As to `O=C(O)C[C@H](NC(=O)[C@@H]1CCCN(C(=O)CCC2CCNCC2)C1)c1cncc(-c2ccccc2)c1`, the IC50 came to 70 nM in the assay listed under Homo sapiens (Homo sapiens) and 0.52 nM in assay [2].
Molecule `COc1ccc(-c2cncc(C(CC(=O)O)NC(=O)C3CCCN(C(=O)CCC4CCNCC4)C3)c2)cc1` (centres undefined) showed an IC50 in assay [2] of 11 nM. This counts as double-digit nanomolar.
Regarding `O=C(O)C[C@H](NC(=O)[C@@H]1CCCN(C(=O)CCC2CCNCC2)C1)c1ccc(-c2ccsc2)nc1`, in the assay with Canis familiaris [3], the Duration is 150 min. For the same molecule, the IC50 was determined as 200 nM in the assay filed under Homo sapiens (Homo sapiens) and 0.37 nM in assay [2].
In turn, `COc1cccc(-c2cncc(C(CC(=O)O)NC(=O)C3CCCN(C(=O)CCC4CCNCC4)C3)c2)c1` (centres undefined) had an IC50 in assay [2] of 11 nM.
Regarding `O=C(O)C[C@@H](NC(=O)[C@@H]1CCCN(C(=O)CCC2CCNCC2)C1)c1ccc2c(c1)OCO2`, the Duration with Canis familiaris [3] was 180 min. The IC50 in the assay listed under Homo sapiens (Homo sapiens) was 20 nM; in assay [2] it was 0.5 nM.
`O=C(O)C[C@H](NC(=O)[C@@H]1CCCN(C(=O)CCC2CCNCC2)C1)c1cncc(Br)c1`: the Duration with Canis familiaris [3] was determined as 180 min. Further, the results for the IC50 (in the assay listed under Homo sapiens (Homo sapiens); in assay [2]) were 20 nM and 0.21 nM, respectively.
`O=C(O)C(O)CNC(=O)[C@@H]1CCCN(C(=O)CCC2CCNCC2)C1` (some centres undefined): the IC50 in the assay filed under Homo sapiens (Homo sapiens) was 1600 nM; in assay [2] it was 3.5 nM.
For the molecule `Nc1cccc(-c2cncc(C(CC(=O)O)NC(=O)C3CCCN(C(=O)CCC4CCNCC4)C3)c2)c1` (centres undefined), the IC50 in assay [2] amounted to 3.6 nM.
`O=C(O)CC(NC(=O)C1CCCN(C(=O)CCC2CCNCC2)C1)c1cncc(-c2ccc(Cl)s2)c1` (centres undefined) showed an IC50 in assay [2] of 57 nM. Against the preceding molecule, the IC50 is about 16-fold higher.
Regarding `COc1ncc([C@H](CC(=O)O)NC(=O)[C@@H]2CCCN(C(=O)CCC3CCNCC3)C2)cc1Cl`, the Duration in the assay on Canis familiaris [3] was determined as 30 min. Besides, the half-inhibitory concentration (IC50) in the assay filed under Homo sapiens (Homo sapiens) was determined as 90 nM; in assay [2], 3.8 nM.
In the case of `O=C(O)CC(NC(=O)C1CCCN(C(=O)CCC2CCNCC2)C1)c1cncc(Br)c1` (centres undefined), in assay [2], the IC50 was found to be 3 nM.
As to `C#Cc1cncc([C@H](CC(=O)O)NC(=O)[C@@H]2CCCN(C(=O)CCC3CCNCC3)C2)c1`, the results for the IC50 (in the assay filed under Homo sapiens (Homo sapiens); in assay [2]) were 30 nM and 0.24 nM, respectively.
Take `O=C(O)C[C@@H](NC(=O)[C@@H]1CCCN(C(=O)CCC2CCNCC2)C1)c1cccs1`: the IC50 is 90 nM in the assay filed under Homo sapiens (Homo sapiens) and 0.1 nM in assay [2].
In the assay with Canis familiaris [3], `Cc1ccc([C@H](CC(=O)O)NC(=O)[C@@H]2CCCN(C(=O)CCC3CCNCC3)C2)cn1` showed a Duration of 210 min. The IC50 came to 30 nM in the assay filed under Homo sapiens (Homo sapiens) and 0.13 nM in assay [2].
Taken in the same sequence, the figures for `O=C(O)C[C@H](NC(=O)[C@@H]1CCCN(C(=O)CCC2CCNCC2)C1)c1ccc(Cl)nc1` were 210 min, 20 nM and 0.14 nM.
Taken in the same sequence, the figures for `O=C(O)C[C@H](NC(=O)[C@@H]1CCCN(C(=O)CCC2CCNCC2)C1)c1cncc(CCc2ccccc2)c1` were 180 min, 30 nM and 0.66 nM.
`O=C(O)C[C@H](NC(=O)[C@@H]1CCCN(C(=O)CCC2CCNCC2)C1)c1cncc(C#Cc2ccccc2)c1` showed a Duration in the assay with Canis familiaris [4] of less than 30 min. The IC50 in the assay filed under Homo sapiens (Homo sapiens) worked out at 40 nM; in assay [2] it was 0.85 nM.
With `O=C(O)CC(NC(=O)C1CCCN(C(=O)CCC2CCNCC2)C1)c1cncc(-c2ccsc2)c1` (centres undefined), in assay [2], the IC50 turned out to be 2 nM. That is a single-digit nanomolar value.
In assay [2], `O=C(O)CC(NC(=O)C1CCCN(C(=O)CCC2CCNCC2)C1)c1cncc(-c2ccc3ccccc3c2)c1` (centres undefined) gave an IC50 of 57 nM.
Consider `CC(C)(C)C#C[C@H](CC(=O)O)NC(=O)[C@@H]1CCCN(C(=O)CCC2CCNCC2)C1`, for which the IC50 in the assay filed under Homo sapiens (Homo sapiens) stood at 31000 nM; in assay [2] it was 5.6 nM.
In turn, `O=C(O)CCNC(=O)[C@@H]1CCCN(C(=O)CCC2CCNCC2)C1` yielded a Duration in the assay with Canis familiaris [3] of 120 min. Further, the IC50 in the assay listed under Homo sapiens (Homo sapiens) was 270 nM; in assay [2] it was 4.8 nM.
In assay [2], `O=C(O)C[C@@H](NC(=O)[C@@H]1CCCN(C(=O)CCC2CCNCC2)C1)c1cnc2ccccc2c1` (stereo in doubt; 33) displayed an IC50 of 0.18 nM. This counts as sub-nanomolar.
As to `O=C(O)C[C@@H](NC(=O)[C@@H]1CCCN(C(=O)CCC2CCNCC2)C1)c1cnc2ccccc2c1` (stereo in doubt; 34), the values for the IC50 (in the assay listed under Homo sapiens; in assay [2]) were 1200 nM and 0.37 nM, respectively.
`C#C[C@H](CC(=O)OCC)NC(=O)CCC(=O)Nc1ccc(C(=N)N)cc1` [XEMILOFIBAN] gave a Duration in the assay on Canis familiaris [3] of more than 180 min. The results for the IC50 (in the assay filed under Homo sapiens (Homo sapiens); in assay [2]) were 300 nM and 2 nM, respectively.
